Source: ChEMBL document CHEMBL3877293, “Synthesis and Antineoplastic Evaluation of Novel Unsymmetrical 1,3,4-Oxadiazoles” (J Med Chem, 2016)
Active and inactive are the calls of the source. The rule behind the calls is not given here.

What was measured:
[1] = Cell cycle arrest in human NB1 hTERT cells assessed as sub G1 phase accumulation at 1 uM after 48 hrs by propidium iodide staining based flow cytometry relative to control; assay type: functional
[2] = Effect on p53 expression in human NB-1 cells at 1 uM after 24 hrs by immunoblot method; assay type: cell-based; conditions: nb1, 24 h
In short: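 After 24 h treatment at 1 μM, cells lysed in Tris pH 8/NaCl/glycerol/NP-40/EDTA buffer with protease inhibitors. Equal lysate amounts run on 10% SDS gels, blotted to nitrocellulose, probed for p53 with GAPDH as loading control, detected by enhanced chemiluminescence. Bands quantified by densitometry against GAPDH and compared with untreated cells; three independent experiments.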

[3] = Cell cycle arrest in human NCI-H1299 cells assessed as S phase accumulation at 1 uM after 24 hrs by propidium iodide staining based flow cytometry (reference value: 16.4 +/- 1.76%); assay type: functional
[4] = Antiproliferative activity against human MCF7 cells at 0.5 uM after 72 hrs in presence of 5 uM BCRP inhibitor harmine by XTT assay relative to control; assay type: functional
In short: (§1)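 Mcf7 cells treated after 24 h for 72 h at 37 °C, 5% CO2 with test compound at 0.5 μM alone or combined with harmine (1, 3, 5 μM) or reversan (5, 15, 25 μM). XTT was added for 4 h at 37 °C, absorbance read at 490 nm, and viability compared with control.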

[5] = Antiproliferative activity against human PC3 cells after 72 hrs by XTT assay; assay type: functional, cell-based; conditions: PC-3, 72 h
In short: (§2)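 Cells plated at 1500–2000 per well by doubling time, treated after 24 h with a concentration series in six triplicate wells, and incubated 72 h without a medium change. XTT reagent was then added for 4 h at 37 °C and absorbance read at 490 nm. IC50 is the concentration halving absorbance versus untreated cells. Experiments run in triplicate.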

[6] = tested on: HeLa; assay: Cytotoxicity against human HeLa cells assessed as inhibition of colony formation after 2 weeks by crystal violet staining based assay; assay type: functional, cell-based
In short: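 HeLa seeded at 100-200 cells/well in six-well plates and treated with 0.3 or 0.03 μM compound (DMSO control). Medium with compound changed every 3 days for about two weeks, until control colonies were visible. Colonies fixed and stained with 6.0% glutaraldehyde/0.5% crystal violet for 30 min, then counted against control. Done in triplicate.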

[7] = tested on: A549; assay: Induction of apoptosis in human A549 cells assessed as live cells at 5 uM after 72 hrs by Annexin-V FITC/propidium iodide staining based flow cytometry (reference value: 91.9%); assay type: functional
[8] = Cell cycle arrest in human T98G cells assessed as S phase accumulation at 1 uM after 24 hrs by propidium iodide staining based flow cytometry (reference value: 5.1 +/- 0.82%); assay type: functional
[9] = Cell cycle arrest in human NB1 hTERT cells assessed as G1 phase accumulation at 1 uM after 72 hrs by propidium iodide staining based flow cytometry (reference value: 72.5%); assay type: functional
[10] = Cell cycle arrest in human NB-1 cells assessed as S phase accumulation at 1 uM after 72 hrs by propidium iodide staining based flow cytometry (reference value: 2.5%); conditions: nb1, 72 h
[11] = Cell cycle arrest in human Kelly cells assessed as S phase accumulation at 1 uM after 24 hrs by propidium iodide staining based flow cytometry (reference value: 16.1 +/- 1.28%); assay type: functional
[12] = Cell cycle arrest in human NB-1 cells assessed as G2/M phase accumulation at 1 uM after 24 hrs by propidium iodide staining based flow cytometry (reference value: 21.2%); conditions: nb1, 24 h
[13] = Cell cycle arrest in human MCF7 cells assessed as G2/M phase accumulation at 1 uM treated for 24 hrs followed by compound washout measured after 24 hrs by propidium iodide staining based flow cytometry (reference value: 26.4%); assay type: functional
[14] = tested on: SH-SY5Y; assay: Disruption of beta-tubulin network in human SH-SY5Y cells assessed as shorter microtubule bundles around nuclei at 1 uM after 24 hrs by DAPI staining based immunofluorescence microscopic analysis; assay type: cell-based
In short: (§3)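 Cells seeded on glass coverslips (1 x 10^5/well), treated 24 h, fixed in 4% paraformaldehyde 15 min, permeabilized with 0.5% Triton X-100, blocked in 5% BSA/PBS, stained overnight at 4 °C with anti-β-tubulin (1:200) then fluorescent secondary antibody; nuclei counterstained with DAPI; microtubule organization and nuclear morphology examined by fluorescence microscopy.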

[15] = tested on: HeLa; assay: Disruption of beta-tubulin network in human HeLa cells assessed as induction of abnormal cell division at 1 uM after 24 hrs by DAPI staining based immunofluorescence microscopic analysis
[16] = Antiproliferative activity against human T98G cells after 72 hrs by XTT assay; assay type: functional, cell-based; in short: as §2
[17] = tested on: SH-SY5Y; assay: Disruption of beta-tubulin network in human SH-SY5Y cells assessed as pyknotic nuclei at 1 uM after 24 hrs by DAPI staining based immunofluorescence microscopic analysis; assay type: cell-based; in short: as §3
[18] = Antiproliferative activity against human Kelly cells after 72 hrs by XTT assay; assay type: functional, cell-based; in short: as §2
[19] = tested on: HeLa; assay: Induction of apoptosis in human HeLa cells assessed as early apoptotic cells at 5 uM after 48 hrs by Annexin-V FITC/propidium iodide staining based flow cytometry (reference value: 1.6%); assay type: functional
[20] = Cell cycle arrest in human PC3 cells assessed as S phase accumulation at 1 uM after 24 hrs by propidium iodide staining based flow cytometry (reference value: 6.2 +/- 0.94%); assay type: functional; conditions: PC-3
[21] = Cell cycle arrest in human NCI-H1299 cells assessed as sub G1 phase accumulation at 1 uM after 48 hrs by propidium iodide staining based flow cytometry relative to control; assay type: functional
[22] = Cell cycle arrest in human SK-N-AS cells assessed as subG1 phase accumulation at 1 uM after 24 hrs by propidium iodide staining based flow cytometry relative to DMSO control; assay type: functional
[23] = Cell cycle arrest in human NB-1 cells assessed as G2/M phase accumulation at 1 uM after 48 hrs by propidium iodide staining based flow cytometry (reference value: 12.4%); conditions: nb1, 48 h
[24] = Cell cycle arrest in human SK-N-AS cells assessed as G2/M phase accumulation at 1 uM after 24 hrs by propidium iodide staining based flow cytometry (reference value: 25.2 +/- 1.32%); assay type: functional
[25] = tested on: MCF7; assay: Antiproliferative activity against human MCF7 cells at 0.5 uM after 72 hrs in presence of MRP1 inhibitor reversan by XTT assay relative to control; assay type: functional, cell-based; in short: as §1
[26] = Cell cycle arrest in human NB1 hTERT cells assessed as S phase accumulation at 1 uM after 24 hrs by propidium iodide staining based flow cytometry (reference value: 11.8%); assay type: functional
[27] = tested on: MCF7; assay: Selectivity ratio of IC50 for human MCF7 cells to IC50 for human RD cells; assay type: functional
In short: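 XTT viability: 1500–2000 cells/well plated by doubling time; compounds added after 24 h, then 72 h further culture without medium change. XTT reagent 4 h at 37 °C, absorbance read at 490 nm. IC50 is the concentration halving absorbance versus untreated cells; triplicate experiments. Ratio is MCF7 IC50 divided by IC50 in the named line.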

[28] = Antiproliferative activity against human MRC5-SV1 S40 cells after 72 hrs by XTT assay; assay type: functional, cell-based; in short: as §2
[29] = Cell cycle arrest in human NB-1 cells assessed as S phase accumulation at 1 uM after 24 hrs by propidium iodide staining based flow cytometry (reference value: 3.8%); conditions: nb1, 24 h

With `Cc1[nH]c2c(c1-c1nnc(-c3ccccc3)o1)Cc1ccccc1-2` the Activity [1] was 24.9%, the Activity [2] was “Non-Toxic” and the Activity [3] was 7.6%. The Activity [4] was 40%, the IC50 [5] was 670 nM and the inhibition [6] was “Dose-dependent effect”. For the same compound, the Activity [7] was 42.7%, the Activity [8] was 6.2% and the Activity [9] was 45.6%. The Activity [10] was 4.3%, the Activity [11] was 9.7% and the Activity [12] was 23.8%. The Activity [13] was 31.7%, the Activity [14] was “Active” and the Activity [15] was “Active”. For the same compound, the IC50 [16] was 60 nM, the Activity [17] was “Active” and the IC50 [18] was 250 nM. It also gave an Activity [19] of 4.6%, an Activity [20] of 4.7% and an Activity [21] of 13.4%. The Activity [22] was 6.3%, the Activity [23] was 15% and the Activity [24] was 73%. For the same compound, the Activity [25] was “Active”, the Activity [26] was 12.3% and the “Ratio IC50” value [27] was 28 - 34. It also gave an IC50 [28] of 130 nM and an Activity [29] of 3.2%.
